# A selection: hits, their analogues and other compounds. The true share with any hit is near 2.9%.
# FGF22 binding – FGF22 (human) thermal shift binding; Q9HCT0; recombinant FGF22 thermal shift, SYPRO orange fluorescence; percent of sucrose octasulfate shift, DMSO zero; activity (Tm shift, normalised), % at 9.99 µM; hit rate 1.5% among 340,000; AID 651658;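 active = mean Tm shift, scaled 0 neutral to 100 positive control, at about 1.3% or above, every replicate too, limit read from the data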
# Target sequence (Q9HCT0 whole entry, looked up): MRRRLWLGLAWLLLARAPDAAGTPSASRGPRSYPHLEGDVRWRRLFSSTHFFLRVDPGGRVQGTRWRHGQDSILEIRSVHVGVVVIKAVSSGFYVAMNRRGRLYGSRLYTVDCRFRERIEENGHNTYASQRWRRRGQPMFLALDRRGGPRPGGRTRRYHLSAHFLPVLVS
# rRNA inh HTS – selective bacterial rRNA inhibition in E. coli; AID 720706; hit rate 1.6% among 350,000; E. coli WT GFP vs humanized-ribosome RFP mutants, fluorescence, 24 h; active compounds read low; DMSO median 0, no signal -100; GFP signal change (wild-type ribosome), % (no concentration beside the values);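 active = significant combined selectivity score with lowered wild-type GFP, culture density cut under 30%, mutant RFP and density less affected; inactive = any of these conditions unmet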
# PglD inh – blocks C. jejuni PglD acetyltransferase activity; hit rate 0.098% among 360,000; purified PglD enzyme, DTNB colorimetric CoA detection; inhibition, % at 12.5 µM; in the data active = inhibition above about 16%, passing the limit was not always enough
# Vif imaging – blocks HIV Vif function | HEK293T cells, Vif self-association by quenched fluorescence, imaging, 24 h | inhibition, % at 7.49 µM | hit rate 0.35% among 340,000 | AID 602346; in the data active = inhibition above about 50%, passing the limit was not always enough
# Cneo AK release – causes C. neoformans cell lysis. adenylate kinase release luminescence, 4 h; normalised: neutral wells 0, clomiphene wells 100. hit rate 0.2% among 360,000. AID 651654. lysis activity, % at 15 µM;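 active = mean lysis activity across replicates of at least 80%, whatever share of replicates individually reach that level; inactive = mean lysis activity below 80%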
#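 Material – log-phase Cryptococcus neoformans yeast cells · Input – 5 × 10^6 yeast cells/mL · Medium – fresh YPD growth medium · Doses – single compound concentration per well · Timing – static 4 h at 37 °C with compound, 1 h detection · Detection – adenylate kinase release luminescence · Read-out – signal increase indicating cell lysis · Control set – Clomiphene as positive lysis control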
# PGC1a acetyl inh – modulators of PGC1a acetylation. U2OS PGC1a acetylation, AlphaScreen anti-acetyl-lysine; with virally co-expressed GCN5 acetyltransferase. hit rate 0.17% among 350,000. inhibition, % at 15.6 µM;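 active = every replicate shows inhibition of at least 40%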
# Numbers stand for hits; i = inactive; nt = no result shown.
SMILES,FGF22 binding,rRNA inh HTS,PglD inh,Vif imaging,Cneo AK release,PGC1a acetyl inh
CN1[C@@H]2CN(CC3CC3)C[C@H]1C2c1ccc(Br)cc1 (some centres not stated),nt,i,nt,nt,nt,nt
COc1cccc(CC(=O)N2CCN(Cc3cccc(Cl)c3)CC2)c1,i,i,i,i,i,nt
CC(=O)OC(C)(C)/C=C/C(=O)[C@](C)(O)[C@H]1[C@H](O)C[C@@]2(C)[C@@H]3CC=C4[C@H](C[C@H](O)C(=O)C4(C)C)[C@]3(C)C(=O)C[C@]12C,nt,nt,i,i,i,88
O=C(NC[C@H]1CC[C@H]2[C@H](CN2Cc2cccnc2)O1)C1CC1,nt,nt,nt,nt,nt,i
COc1cccc(-c2ccc([C@@H]3[C@H]4CN(C(=O)Cc5ccncc5)CCCCN4[C@H]3CO)cc2)c1,i,i,i,nt,i,i
CC(=O)OC(C)(C)/C=C/C(=O)C(C)(O)C1[C@H](O)C[C@@]2(C)C3CC=C4C(CC[C@@H](O)C4(C)C)[C@]3(CO)C(=O)C[C@]12C (some centres not stated),i,i,i,i,i,nt
C=C1C(=O)O[C@@H]2C[C@@H](C)[C@@H]3C=CC(=O)[C@@]3(C)[C@@H](O)[C@H]12,i,i,i,54,i,47
O=C1OC(c2ccc([N+](=O)[O-])cc2)=N/C1=C/N1CC2CC(C1)c1cccc(=O)n1C2 (configuration not stated),i,i,nt,52,nt,nt
CC(C)NC(=O)N1CC2C(c3ccccc3)C(C1)N2C (configuration not stated),nt,i,nt,nt,nt,nt
Cc1oc(-c2ccc(F)cc2F)nc1CN1C[C@@H]2C[C@@H](C1)c1cccc(=O)n1C2,44,i,nt,nt,nt,i
N#Cc1c(N2CCNCC2)nc(-c2ccco2)c2c1CCCC2,1.9,i,i,i,i,i
CCOc1ccc(NC(=O)C2C3c4ccccc4C(c4ccccc43)C2C(=O)O)cc1 (configuration not stated),i,-34,nt,i,nt,nt
N#Cc1cccc(-c2ccc([C@@H]3[C@@H](CO)N4CCCCN(C(=O)Cc5cccnc5)C[C@H]34)cc2)c1,i,i,i,nt,i,i
O=C(Cn1ncc2c3ccccc3n(Cc3cccc(Cl)c3)c2c1=O)N1CCC2(CC1)OCCO2,nt,i,i,56,i,nt
Oc1ccc(/C=N/NP(=S)(c2ccccc2)c2ccccc2)cc1O,i,-21,i,i,i,i
COc1ccc(-c2cc(=Nc3ccccc3)c3cc(C)ccc3o2)cc1,i,i,i,i,i,i
COC(=O)[C@@H]1[C@@H](CO)[C@@H]2Cn3c(ccc(-c4ccncc4)c3=O)[C@H]1N2S(=O)(=O)c1ccccc1F,i,i,i,nt,i,nt
CCCN1[C@@H]2Cn3c(ccc(-c4ccccc4)c3=O)[C@H]1[C@@H](C(=O)OC)[C@@H]2CO,i,i,i,nt,i,nt
CC(=O)OC(C)(C)/C=C/C(=O)C(C)(O)C1C(O)CC2(C)C3CC=C4C(CC(O)C(=O)C4(C)C)C3(C)C(=O)CC12C (configuration not stated),i,nt,nt,i,nt,70
CC1=CC2OC3CC4OC(=O)C=CC=CC(C(C)O)OCC(O)C(C)CC(=O)OCC2(CC1O)C4(C)C31CO1 (configuration not stated),i,i,nt,i,nt,81
CCCC(=O)NC(Oc1ccccc1Cl)C(Cl)(Cl)Cl (configuration not stated),i,-20,nt,i,nt,i
CSc1ncc(CN2CCCC(C(=O)c3sccc3C)C2)cn1 (configuration not stated),i,i,nt,i,nt,i
CCCCCCC(=O)N/N=C/c1c(O)n(C(C)CC)c(=S)[nH]c1=O (configuration not stated),i,-23,i,i,i,i
CC(Cc1ccc(O)cc1)NCC(O)c1cc(O)cc(O)c1 (configuration not stated),i,i,i,90,i,i
CCN(CC)c1ccc(/C=C2\C(=O)NC(=O)N(CC3CCCO3)C2=O)cc1 (configuration not stated),43,i,i,i,i,nt
SMILES,FGF22 binding,rRNA inh HTS,PglD inh,Vif imaging,Cneo AK release,PGC1a acetyl inh
Cc1c(NC(NC(=O)CF)C(Cl)(Cl)Cl)c(=O)n(-c2ccccc2)n1C (configuration not stated),43,i,i,i,i,i
COc1ccc(C#Cc2ccc([C@H]3[C@H]4CN(C(=O)Cc5ccncc5)CCCCN4[C@H]3CO)cc2)cc1,i,i,i,nt,i,i
COc1ccc(C#Cc2ccc([C@@H]3[C@H]4CN(C(=O)Cc5cccnc5)CCCCN4[C@H]3CO)cc2)cc1,i,i,i,nt,i,i
COc1cccc(N2CCN(Cc3cccc(Cl)c3)CC2)c1,i,-24,nt,i,nt,i
COc1cccc(N2CCN(Cc3ccc(Cl)cc3)CC2)c1,i,-33,i,i,i,i
Cc1ccsc1C(=O)C1CCCN(Cc2cnc(N3CCCC3)s2)C1 (configuration not stated),44,i,nt,i,nt,nt
CC(=O)OC[C@]12CCC(C)=C[C@H]1O[C@@H]1[C@H](O)[C@@H](OC(C)=O)[C@@]2(C)[C@]12CO2,i,i,i,i,i,86
COc1ccc(CC2NCC(O)C2OC(C)=O)cc1 (configuration not stated),i,nt,i,i,i,92
OC[C@@H]1Nc2ccc(C#Cc3cccnc3)cc2[C@H]2NCC[C@@H]12,nt,i,nt,nt,nt,nt
FC(F)(F)CN1C[C@@H]2C(c3ccc(Br)cc3)[C@H](C1)N2CC1CC1 (some centres not stated),nt,i,nt,nt,nt,nt
COc1ccc(-c2cc(=O)c3c(OC)c(OC)c(OC)cc3o2)cc1,i,-30,i,i,i,i
CCc1ccc(N2C(=O)NC(=O)/C(=C/c3cccn3CCOc3ccc(C)cc3)C2=O)cc1,i,i,nt,i,nt,nt
O=C(Cc1ccccn1)N1CC2(C1)[C@@H](c1ccccc1)[C@@H](CO)N2Cc1ccccn1,i,i,nt,nt,nt,i
Cc1cccc(S(=O)(=O)N2[C@@H]3Cn4c(ccc(-c5cccc(F)c5)c4=O)[C@H]2[C@@H](C(=O)O)[C@@H]3CO)c1,nt,i,nt,nt,nt,nt
CC(=O)N1[C@@H]2c3ccc(-c4cccc(C(=O)N(C)C)c4)c(=O)n3C[C@H]1[C@H](CO)[C@H]2C(=O)O,nt,i,nt,nt,nt,i
CCc1ccc(N2C(=O)NC(=O)/C(=C/c3cccn3CCOc3ccc(C(C)CC)cc3)C2=O)cc1 (configuration not stated),43,i,nt,i,nt,nt
O=C1OC(c2ccc(Br)cc2)=N/C1=C\N1CC2CC(C1)c1cccc(=O)n1C2 (configuration not stated),i,i,i,i,i,i
Cc1ccc(/C=C2\C(=O)NC(=O)N(CC3CCCO3)C2=O)s1 (configuration not stated),i,i,i,i,i,i

# Screens: PubChem BioAssay, Broad Institute
